According to ChEMBL document CHEMBL4823325, “Synthesis of Benzoazepine Derivatives via Azide Rearrangement and Evaluation of Their Antianxiety Activities” (ACS Med Chem Lett, 2021):
The source made the active and inactive calls. The calls are words filed in the database; no cut-off is given here.

Key:
Rattus norvegicus [1] = experiment: Anxiolytic activity in restraint stress induced anxiety Wistar rat model assessed as increase in open arm entry at 2 mg/kg, po measured after 30 mins by elevated plus maze test; assay type: functional, organism-based
Procedure, shortened: (§1)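 Rats were stressed by immobilization in a plastic restrainer for 2 h/day for 14 days. Test compounds were given at 2 mg/kg 30 min before the elevated plus maze, six rats per group. Read-outs were percent open arm entry, percent open arm time and anxiety index (higher index means more anxiety). Groups were compared with nonstressed vehicle and stressed vehicle groups.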

Rattus norvegicus [2] = experiment: Anxiolytic activity in restraint stress induced anxiety Wistar rat model assessed as increase in time spent in inner zone at 2 mg/kg, po measured after 30 mins by open field test; assay type: functional, organism-based
Procedure, shortened: (§2)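 Restraint stress was applied by immobilization in a plastic restrainer for 2 h/day over 14 days. Rats received 2 mg/kg 30 min before the open field test, six per group. Inner zone time was scored as the anxiety measure and the number of total lines crossed as locomotor activity. Groups were compared with nonstressed vehicle and stressed vehicle groups.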

HEK293 = experiment: Cytotoxicity against human HEK293 cells assessed as reduction in cell viability measured after 24 hrs by MTT assay; assay type: cell-based; conditions: HEK293, 24 h
Rattus norvegicus [3] = experiment: Induction of hyperlocomotor activity in restraint stress induced anxiety Wistar rat model assessed as increase in total lines crossed at 2 mg/kg, po measured after 30 mins by open field test; assay type: functional, organism-based; procedure, shortened: as §2
Rattus norvegicus [4] = experiment: Anxiolytic activity in restraint stress induced anxiety Wistar rat model assessed as increase in time spent in open arm at 2 mg/kg, po measured after 30 mins by elevated plus maze test; assay type: functional, organism-based; procedure, shortened: as §1
Rattus norvegicus [5] = experiment: Anxiolytic activity in restraint stress induced anxiety Wistar rat model assessed as decrease in anxiety index at 2 mg/kg, po measured after 30 mins by elevated plus maze test; assay type: functional, organism-based; procedure, shortened: as §1
[6] = Effect on locomotor activity in normal Wistar rat assessed as effect on total open arm entry at 2 mg/kg, po measured after 30 mins by elevated plus maze test; conditions: in vivo, 0.5 h
Rattus norvegicus [7] = experiment: Anxiolytic activity in restraint stress induced anxiety Wistar rat model assessed as decrease in rearing behaviour at 2 mg/kg, po measured after 30 mins by open field test; assay type: functional, organism-based
Procedure, shortened: (§3)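 Open field test in rats stressed by immobilisation in a plastic restrainer for 2 h/day for 14 days, with non-stressed controls. Animals received 2 mg/kg acutely 30 min before testing, six rats per group. Readouts were inner zone time, outer zone time, total lines crossed (locomotion) and rearing (exploration).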

Rattus norvegicus [8] = experiment: Anxiolytic activity in restraint stress induced anxiety Wistar rat model assessed as decrease in time spent in outer zone at 2 mg/kg, po measured after 30 mins by open field test; assay type: functional, organism-based; procedure, shortened: as §3

| Structure (SMILES) | Activity (Rattus norvegicus [1]) | Activity (Rattus norvegicus [2]) | IC50 (HEK293) | Activity (Rattus norvegicus [3]) | Activity (Rattus norvegicus [4]) | Activity (Rattus norvegicus [5]) | Activity [6] | Activity (Rattus norvegicus [7]) | Activity (Rattus norvegicus [8]) |
| --- | --- | --- | --- | --- | --- | --- | --- | --- | --- |
| Clc1ccc2c(c1)NCc1ccc(Oc3ccccc3)cc1C2 | Active | Active | 14.2 µM | Active | Active | Active | Non-Toxic | – | – |
| COc1ccc2c(c1)Cc1ccccc1NC2 | Active | Active | 65.7 µM | Active | Active | Active | Non-Toxic | – | – |
| COc1ccc2c(c1)CCc1ccccc1NC2 | – | – | 14.1 µM | – | – | – | – | – | – |
| COc1ccc2c(c1)Cc1cccc(F)c1NC2 | – | – | 6.19 µM | – | – | – | – | – | – |
| COc1ccc2c(c1)NCc1ccc(Oc3ccccc3)cc1C2 | – | – | 2.12 µM | – | – | – | – | – | – |
| COc1ccc2c(c1)Cc1cc(Cl)ccc1NC2 | – | – | 2.29 µM | – | – | – | – | – | – |
| COc1ccc2c(c1)Cc1ccc(OC)cc1NC2 | – | – | 1.09 µM | – | – | – | – | – | – |
| Fc1cccc2c1NCc1ccc(Oc3ccccc3)cc1C2 | Active | Active | 13.7 µM | Active | Active | Active | Non-Toxic | – | – |
| COc1ccc2c(c1)Cc1cc(F)ccc1NC2 | Active | Active | 0.16 µM | Active | Active | Active | Non-Toxic | – | – |
| COc1ccc2c(c1)Cc1cc3c(cc1NC2)OCO3 | – | – | 14.5 µM | – | – | – | – | – | – |
| COc1ccc2c(c1)Cc1ccc(Cl)cc1NC2 | Active | Active | 12.6 µM | Active | Active | Active | Non-Toxic | – | – |
| c1ccc(Oc2ccc3c(c2)Cc2ccccc2NC3)cc1 | – | – | 4.43 µM | – | – | – | – | – | – |
| COc1ccc2c(c1)Cc1c(F)cccc1NC2 | – | – | 0.77 µM | – | – | – | – | – | – |
| COc1cc2c(c(OC)c1)CNc1ccccc1C2 | – | – | 6.44 µM | – | – | – | – | – | – |
| CN1C(=O)CN=C(c2ccccc2)c2cc(Cl)ccc21 [DIAZEPAM] | Active | Active | 87.9 µM | Active | Active | Active | – | Active | Active |
